ChEMBL document CHEMBL4033780, “Lipidated Brartemicin Analogues Are Potent Th1-Stimulating Vaccine Adjuvants” (J Med Chem, 2018)
The source made the active and inactive calls. No cut-off for these calls is given here.

What was measured:
BMDM = assay: Immunostimulatory activity in mincle-/- C57BL/6 mouse GM-CSF derived BMDM assessed as increase in IL-6 release at […] after 24 hrs by sandwich ELISA method; format: functional, cell-based
Procedure, shortened: (§1)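 Wild-type or Mincle−/− C57BL/6 bone marrow was cultured 8 days with GM-CSF 50 ng/mL in complete RPMI. Macrophages were detached with Acutase and seeded on ligand-coated plates (0.1 or 1 nmol/well); LPS 100 ng/mL was used as comparator. Supernatant was taken at 24 h and TNF, IL-6, IL-1β and MIP-2 measured by sandwich ELISA. Representative of three experiments in triplicate (±SD).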

[1] = target: T1, C-type lectin domain family 4 member E (Mus musculus) (UniProt Q9R0Q8); assay: Binding affinity to recombinant mouse mincle extracellular domain fused with human IgG Fc expressed in HEK293T cells at 0.1 nmol by ELISA; format: cell-based; details: HEK-293T
T1 sequence (whole entry): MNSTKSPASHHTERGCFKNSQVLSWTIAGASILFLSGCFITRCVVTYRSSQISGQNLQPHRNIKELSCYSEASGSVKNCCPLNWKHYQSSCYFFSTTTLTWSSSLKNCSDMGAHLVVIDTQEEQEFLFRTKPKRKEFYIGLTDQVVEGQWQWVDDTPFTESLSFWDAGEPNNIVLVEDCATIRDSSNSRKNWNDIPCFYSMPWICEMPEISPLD

[2] = target: T1, C-type lectin domain family 4 member E (Mus musculus); assay: Agonist activity at mouse mincle coupled with FcRgamma expressed in 2B4-NFAT-GFP reporter cells after 18 hrs by flow cytometric analysis; format: cell-based
Procedure, shortened: (§2)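 2B4 NFAT-GFP reporter cells expressing mouse or human Mincle plus FcRγ were placed on plates coated with ligand at 0.01, 0.1 or 1 nmol/well; cells expressing FcRγ only served as negative control. Ligand was coated from isopropanol, 0.05 mM, and solvent evaporated. After 18 h, cells were harvested, stained with propidium iodide and GFP read by flow cytometry. Mean of three experiments in duplicate (±SEM).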

[3] = Toxicity in Atlantic horseshoe crab blood limulus amebocyte lysate by chromogenic endotoxin test; details: limulus polyphemus
Procedure, shortened: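 Endotoxin was measured by chromogenic Limulus amebocyte lysate assay at a sensitivity of ≤0.1 EU/mL.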

Mus musculus [4] = organism: Mus musculus; assay: Adjuvant activity in immunized C57BL/6 mouse assessed as increase in IL-17 production in spelnocytes at 0.3 umol treated with ovalbumin for 7 days followed by stimulation with OVA for 7 days and restimulation with OVA measured 24 to 48 hrs post OVA challenge; format: functional, cell-based
Procedure, shortened: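 C57BL/6 mice (8–12 wk) given s.c. oil-in-water emulsion (mineral oil/Tween-80/PBS 9:1:90) holding OVA 200 μg ± adjuvant 0.3 μmol; controls were OVA alone or no OVA. Footpad challenge with OVA 100 μg on day 7, spleens taken day 14. Splenocytes restimulated with OVA 10, 30 or 100 μg/mL. Cell number read at 450 nm after 3 h with a count reagent; IFN-γ and IL-17 measured by ELISA.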

[5] = target: T2, C-type lectin domain family 4 member E (Homo sapiens) (UniProt Q9ULY5); assay: Agonist activity at human mincle coupled with FcRgamma expressed in 2B4-NFAT-GFP reporter cells after 18 hrs by flow cytometric analysis; format: cell-based; procedure, shortened: as §2
T2 sequence (whole entry): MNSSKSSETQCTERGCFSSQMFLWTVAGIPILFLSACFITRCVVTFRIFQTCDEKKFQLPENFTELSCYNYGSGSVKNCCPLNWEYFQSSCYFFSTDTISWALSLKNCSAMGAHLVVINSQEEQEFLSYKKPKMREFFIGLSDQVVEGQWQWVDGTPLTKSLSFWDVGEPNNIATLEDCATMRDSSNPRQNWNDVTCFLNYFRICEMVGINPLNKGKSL

Mus musculus [6] = organism: Mus musculus; assay: Adjuvant activity in immunized C57BL/6 mouse assessed as increase in OVA-specific IgG production in serum at 0.3 umol treated with ovalbumin for 7 days followed by stimulation with OVA for 7 days and restimulation with OVA measured 24 to 48 hrs post OVA challenge; format: functional
Procedure, shortened: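 Sera were taken on days 0, 7 and 14 from C57BL/6 mice sensitized s.c. with emulsion containing OVA 200 μg ± adjuvant 0.3 μmol and footpad-challenged with OVA on day 7. OVA-specific IgG, IgG1, IgG2b and IgG2c were measured by ELISA with HRP-coupled anti-mouse secondaries. EC50 was taken from absorbance at 450 nm plotted against log serum concentration.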

[7] = target: T1, C-type lectin domain family 4 member E (Mus musculus); assay: Agonist activity at mincle in wild type C57BL/6 mouse GM-CSF derived BMDM assessed as increase in TNF release at 0.1 to 1 nmol after 24 hrs by sandwich ELISA; procedure, shortened: as §1
Mus musculus [8] = organism: Mus musculus; assay: Adjuvant activity in immunized C57BL/6 mouse assessed as footpad swelling at 0.3 umol treated with ovalbumin for 7 days followed by stimulation with OVA for 7 days measured 24 to 48 hrs post OVA challenge; format: functional

## CCCCCCCCCCCCCCCCCCOc1ccc(C(=O)OC[C@H]2O[C@H](O[C@H]3O[C@H](COC(=O)c4ccc(OCCCCCCCCCCCCCCCCCC)cc4O)[C@@H](O)[C@H](O)[C@H]3O)[C@H](O)[C@@H](O)[C@@H]2O)c(O)c1
BMDM
  Activity: inactive
[1]
  Activity: Active
[2]
  Activity: Dose-dependent effect
[3]
  Activity: <= 0.1 EU/ml
Mus musculus [4]
  Activity: inactive
[5]
  Activity: Dose-dependent effect
Mus musculus [6]
  Activity: Active
[7]
  Activity: Active
Mus musculus [8]
  Activity: inactive
